Results on 1 compound are retold here after ChEMBL document CHEMBL4145607, “Tamarixetin Exhibits Anti-inflammatory Activity and Prevents Bacterial Sepsis by Increasing IL-10 Production” (J Nat Prod, 2018).

Experiment [1] has as its system Mus musculus. Briefly: Antiseptic activity in Balb/c mouse model of Escherichia coli K1 infection-induced sepsis assessed as increase in survival rate at 1 mg/kg, ip pretreated for 1 hr followed by Escherichia coli K1 infection measured over 72 hrs relative to control. The experiment is classed as functional. A digest of the protocol: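 BALB/c mice dosed i.p. 1 h before i.p. E. coli K1 strain RS218 (O18:K1:H7) challenge, 1 × 10^7 CFU per mouse, diluted in LB broth; n = 10; survival monitored over 72 h.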

In experiment [2] the test system is Mus musculus. Briefly: Antiinflammatory activity in Balb/c mouse model of LPS-induced endotoxemia assessed as reduction in infiltration of immune cells at 1 mg/kg, ip pretreated for 1 hr followed by LPS-challenge measured after 12 hrs by hematoxylin and eosin staining based microscopic analysis. It is filed as functional, organism-based. The procedure, abridged:
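Dosing was 1 mg·kg−1 i.p. 1 h before LPS 10 mg·kg−1 i.p. in BALB/c mice. At 12 h lungs were perfused and formalin-fixed, then paraffin-embedded. 5 μm sections were H&E-stained and imaged by microscope. Representative of three independent experiments.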

For experiment [3], the target named is T1, Toll-like receptor 4 (Mus musculus) (UniProt Q9QUK6).
T1 sequence (whole entry): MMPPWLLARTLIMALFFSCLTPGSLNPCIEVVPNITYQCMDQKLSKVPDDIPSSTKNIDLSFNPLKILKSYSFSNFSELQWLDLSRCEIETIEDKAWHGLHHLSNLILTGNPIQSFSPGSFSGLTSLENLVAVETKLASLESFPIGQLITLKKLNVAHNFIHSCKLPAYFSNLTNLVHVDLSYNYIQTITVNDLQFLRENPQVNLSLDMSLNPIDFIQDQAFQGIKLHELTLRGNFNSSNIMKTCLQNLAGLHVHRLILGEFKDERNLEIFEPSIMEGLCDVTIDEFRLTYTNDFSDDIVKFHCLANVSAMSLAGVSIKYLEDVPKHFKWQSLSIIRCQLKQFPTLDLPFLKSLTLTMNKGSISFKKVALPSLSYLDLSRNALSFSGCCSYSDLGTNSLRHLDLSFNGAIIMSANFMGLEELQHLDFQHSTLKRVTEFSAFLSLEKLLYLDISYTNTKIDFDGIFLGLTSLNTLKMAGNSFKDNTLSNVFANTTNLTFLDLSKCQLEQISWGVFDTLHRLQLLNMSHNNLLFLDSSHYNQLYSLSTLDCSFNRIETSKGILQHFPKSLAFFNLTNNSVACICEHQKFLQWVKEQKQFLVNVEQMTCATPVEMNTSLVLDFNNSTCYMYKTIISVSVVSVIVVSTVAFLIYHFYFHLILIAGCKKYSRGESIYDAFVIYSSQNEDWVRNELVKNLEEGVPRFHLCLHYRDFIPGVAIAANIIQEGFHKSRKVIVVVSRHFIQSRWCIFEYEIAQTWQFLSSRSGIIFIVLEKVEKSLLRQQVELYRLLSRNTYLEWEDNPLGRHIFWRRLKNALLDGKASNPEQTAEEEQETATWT
Briefly: Inhibition of LPS-induced TLR4 activation in C57BL/6 mouse BMDC assessed as reduction in Akt phosphorylation at 25 uM pretreated for 30 mins followed by LPS-challenge measured after 15 to 90 mins by Western blot analysis. The experiment is classed as cell-based. A digest of the protocol: (§1)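 BMDCs were pretreated 30 min with 25 μM compound, then stimulated with LPS 50 ng·mL−1 for the indicated times. Lysates (25 μg protein) were run on 10% SDS-PAGE and immunoblotted for phospho/total ERK, JNK, p38 and Akt, plus COX-2, IκBα and α-tubulin, with ECL detection. Representative of three experiments.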
(In general: A western blot detects proteins with antibodies after separation by electrophoresis.)

In experiment [4] the test system is Mus musculus. The experiment can be described thus: Antiseptic activity in Balb/c mouse model of Escherichia coli K1 infection-induced sepsis assessed as reduction in bacterial count in lungs at 1 mg/kg, ip pretreated for 1 hr followed by Escherichia coli K1 infection measured after 12 hrs. The experiment is classed as functional, organism-based. A digest of the protocol: (§2)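 Pretreatment was 1 mg·kg−1 i.p. 1 h before i.p. E. coli K1 (1 × 10^6 CFU per mouse) in BALB/c mice. At 12 h, lungs, liver and kidneys were homogenized in PBS and diluted 1:1000. 10 μL was plated on LB agar, incubated 24 h at 37 °C, and colonies counted.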

Experiment [5] concerns Mus musculus. The experiment can be described thus: Antiseptic activity in Balb/c mouse model of Escherichia coli K1 infection-induced sepsis assessed as reduction in infiltration of immune cells in lungs at 1 mg/kg, ip pretreated for 1 hr followed by Escherichia coli K1 infection measured after 12 hrs by hematoxylin and eosin staining based microscopic analysis. The experiment is classed as functional, organism-based. A digest of the protocol: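 BALB/c mice were given 1 mg·kg−1 i.p. 1 h before i.p. E. coli K1 (1 × 10^6 CFU per mouse). At 12 h, lungs were perfused and formalin-fixed. Sections were H&E-stained and examined by microscope. Representative of three independent experiments.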

Experiment [6] deals with BMDC. The experiment can be described thus: Inhibition of Escherichia coli K1 infection-induced immune response in C57BL/6 mouse BMDC assessed as reduction in IL-6 secretion at 25 uM pretreated for 60 to 120 mins followed by Escherichia coli K1 infection for 6 hrs by ELISA. The experiment is classed as functional, cell-based. The procedure, abridged:
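BMDCs from C57BL/6 mice were given 25 μM compound and E. coli K1, […]. Timing was: compound 30 min before a 6 h infection; cotreatment for 6 h; or compound for 30–120 min with 6 h infection. Supernatant cytokines (TNF-α, IL-6, IL-10, IL-12p70) were measured by ELISA. At least three experiments in triplicate.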
(In general: ELISA stands for enzyme-linked immunosorbent assay.)

Experiment [7] has as its target T1, Toll-like receptor 4 (Mus musculus). Briefly: Inhibition of LPS-induced TLR4 activation in C57BL/6 mouse BMDC assessed as reduction in JNK1 phosphorylation at 25 uM pretreated for 30 mins followed by LPS-challenge measured after 15 to 90 mins by Western blot analysis. The experiment is classed as cell-based. The procedure, abridged:
as §1

For experiment [8], the system named is BMDC. Briefly: Inhibition of LPS-induced immune response in C57BL/6 mouse BMDC assessed as reduction in TNFalpha secretion up to 25 uM pretreated for 30 mins followed by LPS-challenge measured after 6 hrs by ELISA. The experiment is classed as functional, cell-based. A digest of the protocol: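 Mouse BMDCs (female C57BL/6 bone marrow, GM-CSF-derived, ≥90% CD11c+ on day 7) pretreated 30 min with graded compound concentrations, then stimulated with LPS 50 ng/mL for 6 h. Supernatant TNF-α, IL-6, IL-10 and IL-12p70 quantified by sandwich ELISA. Mean ± SEM vs LPS-only cells; experiments repeated at least three times.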

Experiment [9] has as its target T1, Toll-like receptor 4 (Mus musculus). Briefly: Inhibition of LPS-induced TLR4 activation in C57BL/6 mouse BMDC assessed as reduction in p38 phosphorylation at 25 uM pretreated for 30 mins followed by LPS-challenge measured after 15 to 90 mins by Western blot analysis. It is filed as cell-based. A digest of the protocol: as §1
Experiment [10] has as its system Mus musculus. The experiment can be described thus: Antiinflammatory activity in Balb/c mouse model of LPS-induced endotoxemia assessed as reduction in serum TNFalpha level at 1 mg/kg, ip pretreated for 1 hr followed by LPS-challenge measured after 2 hrs by ELISA. It is filed as functional, organism-based. A digest of the protocol: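 BALB/c mice were dosed with 1 mg·kg−1 i.p. 1 h before LPS 10 mg·kg−1 i.p. Serum was taken 2 h later, and TNF-α, IL-6 and IL-10 were measured by sandwich ELISA. Means ± SEM.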

Experiment [11] has as its system Mus musculus. Briefly: Antiseptic activity in Balb/c mouse model of Escherichia coli K1 infection-induced sepsis assessed as reduction in bacterial count in kidneys at 1 mg/kg, ip pretreated for 1 hr followed by Escherichia coli K1 infection measured after 12 hrs. The experiment is classed as functional, organism-based. The procedure, abridged: as §2

The structures appear in SMILES notation. The source made the active and inactive calls. The rule behind the calls is not given here.

Turning to `COc1ccc(-c2oc3cc(O)cc(O)c3c(=O)c2O)cc1O` [TAMARIXETIN], the Activity with Mus musculus [1] stood at 80%. The result in the experiment with Mus musculus [2], in the experiment with Mus musculus [4], in the experiment with Mus musculus [5], in the experiment with Mus musculus [10] and in the experiment on Mus musculus [11] was Active. The inhibition entry (in [3]; in [7]; with BMDC [8]; in experiment [9]) was “Active” each time. Also, the inhibition entry in the experiment on BMDC [6] is “inactive”.
